Data set [1] can be described thus: Pharmacokinetic analysis of idarubicin in plasma. The format is in vivo, human. To be noted: for Cmax: iv, Maximum idarubicin plasma concentration (cmax), schedule A.
Data set [2] deals with patients with relapsed or refractory leukaemia. In words: Phase I safety and tolerability: adverse events, DLT, MTD. The format is in vivo, human. To be noted: Schedule B: for 3 days, with idarubicin 12 mg/m^2/d IV for 3 days.
Data set [3] deals with patients with refractory cutaneous T cell lymphoma (CTCL). To be noted: et al 2007, cited from earlier work.
Data set [4] has as its system histone-H3 acetylation in PBMCs. In words: Histone-H3 acetylation in PBMCs. The format is in vivo, human.
A further data set relates to TOP2A mRNA. In words: Real-time PCR of TOP2A mRNA expression in PBMCs. Format: in vivo, human. (Real-time PCR tracks product formation cycle by cycle.)
Data set [5] can be described thus: Pharmacokinetic analysis of vorinostat and two metabolites. Format: in vivo, human. To be noted: for Tmax / Cmax: human, serum. The gist of the method:
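Relapsed/refractory leukaemia patients self-dosed oral HDAC inhibitor TID for 14 days (arm A) or 3 days (arm B), 3+3 escalation from 100 mg, with anthracycline 12 mg/m2 IV over 30 min on days 1–3. Blood clotted 20–30 min at 4°C, spun 2,000 × g 15 min at 4°C, serum stored at -70°C. […] Dosing times unrecorded, so only Cmax and Tmax were derived.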

The structures appear in SMILES notation. Some results are limits rather than exact numbers.

By half-life is commonly meant the time in which the quantity being followed falls by half. A low value points to fast loss. For orientation: Cmax means the maximum level reached in the sampled fluid or tissue. In turn, `CC(=O)[C@]1(O)Cc2c(O)c3c(c(O)c2[C@@H](O[C@H]2C[C@H](N)[C@H](O)[C@H](C)O2)C1)C(=O)c1ccccc1C3=O` [idarubicin] showed a half-life in data set [1] (human, plasma, intravenous) of about 11 h. For the same molecule, the Cmax in data set [1] (human, plasma, mean, idarubicin 30-min intravenous infusion) was 66.1 ng/mL; in data set [1] (human, plasma, range, idarubicin 30-min intravenous infusion), 19.5 to 139 ng/mL. For the same molecule, the “Idarubicin peak plasma concentration, mean” value in data set [1] (schedule B, idarubicin 30-min intravenous infusion) was 55.4 ng/mL.

By Tmax is commonly meant the time at which the peak concentration occurs. Turning to `O=C(CCCCCCC(=O)Nc1ccccc1)NO` [vorinostat], in data set [2], the “Maximum tolerated dose (MTD) of vorinostat” value turned out to be 400 mg TID. The Response rate in data set [3] (Phase II, 3 different schedules, refractory CTCL, ref Duvic) is 24%. Besides, in data set [3] (second Phase II trial, progressive or refractory CTCL, ref Olsen), the Objective response rate was 30%. In addition, the “Patients with detectable histone acetylation at day 21” value in data set [4] (3-day schedule of vorinostat) is reported as 50%. For the same molecule, in data set [4] (15 of 33 available patient samples, both schedules), the “Patient samples with increased histone-H3 acetylation” value was found to be 46%. Moreover, the “Patients with increased histone-H3 acetylation” value in data set [4] (schedule A) is on record as 5/11; in data set [4] (schedule B), 10/22. The “Change of TOP2A mRNA levels relative to pretreatment” value is “downregulation” in the data set with TOP2A mRNA (schedule A, day 1 to day 21, p=0.016, Wilcoxon signed rank test) and “trend towards downregulation” in the data set on TOP2A mRNA (schedule B, by day 3 of therapy, p=0.168, Wilcoxon, returned to baseline later). Moreover, the Plasma concentrations achieved in data set [5] (TID dosing for 3 days, dose levels of 400 mg and 500 mg) is over 2000 nM. In addition, the time to peak (Tmax) in data set [5] (oral) was 1 to 3 h; in data set [5] (po, 100 mg) it was 2.5 h; in data set [5] (po, 300 mg) it was 2.5 h; in data set [5] (po, 400 mg), 2.25 h. The Cmax in data set [5] (oral, Median Cmax for vorinostat, non-responders) is 800 nM; in data set [5] (po, 100 mg, Vorinostat Mean Cmax, vorinostat 100 mg TID for 3 days oral, with idarubicin, N=3), 688 nM; in data set [5] (po, 100 mg, Vorinostat Median Cmax (Range), vorinostat 100 mg TID for 3 days oral, with idarubicin, N=3), 331 nM; in data set [5] (po, 200 mg, Vorinostat Mean Cmax, vorinostat 200 mg TID for 3 days oral, with idarubicin, N=3) it was 522 nM; in data set [5] (po, 200 mg, Vorinostat Median Cmax (Range), vorinostat 200 mg TID for 3 days oral, with idarubicin, N=3), 443 nM. The “Vorinostat Median Tmax” value in data set [5] (vorinostat 100 mg TID for 3 days oral, with idarubicin, N=3) is reported as 2 h; in data set [5] (vorinostat 200 mg TID for 3 days oral, with idarubicin, N=3), 1 h; in data set [5] (vorinostat 500 mg TID for 3 days oral, with idarubicin, N=5), 3 h.

The record behind these values is PMC4124904 (British journal of haematology, 2010).
